Series [1] relates to HT-29. Put plainly: Cell cycle arrest in human HT-29 cells assessed as reduction of cells in G2/M phase at 25 uM after 24 hrs by flow cytometry. It is filed as functional, cell-based. The method in brief: (§1)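 Exponentially growing HT-29 cells (1.5 × 10^5) were treated with the compounds for 24 h, then collected and fixed in ice-cold 70% ethanol. Fixed cells were treated with lysis buffer holding RNase A and 0.1% Triton X-100, stained with PI and analysed for DNA content by flow cytometry.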

Series [2] has as its system LoVo. Put plainly: Antiproliferative activity against human LoVo cells after 72 hrs by MTT assay. In kind it is functional. The gist of the method: (§2)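 Cells grown in DMEM with 10% FBS, penicillin G, streptomycin and L-glutamine, seeded 7 x 10^3 per well, left 24 h, then exposed to scalar concentrations in complete medium for 72 h at 37 °C, 5% CO2. Viability read by MTT; IC50 taken as the concentration giving 50% inhibition of proliferation.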

Series [3] deals with HT-29. Description: Antiproliferative activity against human HT-29 cells after 72 hrs by MTT assay. It is filed as functional. The following applies: HT-29, 72 h. The method in brief: as §2
The test system of series [4] is HT-29. Put plainly: Inhibition of Wnt signaling in human HT29 cells assessed as inhibition of beta-catenin-mediated Tcf/Lef transcriptional activity at 25 uM after 24 hrs by dual luciferase reporter gene assay relative to control in presence of GSK-3beta inhibitor LiCl. In kind it is cell-based. The method in brief:
(§3)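 HT-29 cells (1.4 x 10^4) were co-transfected with 1 µg BAT-LUX, which carries 7 TCF sites and the siamois promoter driving firefly luciferase, plus 1 µg Renilla vector. Cells were then treated at 37 °C for 24 h, with or without the GSK-3β inhibitor LiCl. Dual-Glo readout; values are the mean firefly/Renilla ratio.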

Series [5] deals with HT-29. Put plainly: Inhibition of Wnt signaling in human HT29 cells assessed as increase in cytoplasmic beta-catenin at 25 uM after 24 hrs by fluorescence microscopy. In kind it is cell-based. The gist of the method:
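Cells were fixed in cold 4% formaldehyde for 15 min and stained with anti-β-catenin (mouse, 1:50), then an Alexa-conjugated secondary, with DAPI counterstain. Images were taken on a video-confocal microscope with a 60x objective.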

The test system of series [6] is HT-29. Description: Inhibition of Wnt/beta-catenin signaling in human HT29 cells assessed as decrease in TCF4 mRNA expression at 25 uM after 24 hrs by quantitative real-time PCR assay. In kind it is cell-based. The method in brief: (§4)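 Total RNA was extracted with TRIzol from HT-29 cells treated for 24 h. Transcripts were measured by real-time RT-PCR with GUS as the reference gene, and expression was expressed relative to untreated cells.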

In series [7] the test system is HT-29. Description: Inhibition of Wnt signaling in human HT29 cells assessed as inhibition of beta-catenin-mediated Tcf/Lef transcriptional activity at 25 uM after 24 hrs by dual luciferase reporter gene assay relative to control. In kind it is cell-based. The gist of the method:
as §3

Series [8] has as its system A549. Description: Antiproliferative activity against human A549 cells after 72 hrs by MTT assay. In kind it is functional. The following applies: A549, 72 h. The gist of the method: as §2
Series [9] relates to HT-29. Description: Inhibition of Wnt/beta-catenin signaling in human HT29 cells assessed as downregulation of cyclin D1 protein expression at 25 uM after 24 hrs by Western blot analysis. It is filed as cell-based. The gist of the method:
(§5)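 After 24 h exposure, HT-29 cells were washed in cold PBS, lysed on ice for 30 min and cleared at 15 000 g, 4 °C. 10 µg protein was run on 12% SDS-PAGE and transferred to PVDF. Blots were probed with specific primary antibodies, then peroxidase-labelled secondaries, and developed by ECL. β-actin re-probing served as the loading control.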

Series [10] concerns HT-29. Put plainly: Inhibition of Wnt/beta-catenin signaling in human HT29 cells assessed as downregulation of cyclin B1 protein expression at 25 uM after 24 hrs by Western blot analysis. In kind it is cell-based. The gist of the method:
as §5

Series [11] relates to HT-29. Description: Inhibition of Wnt/beta-catenin signaling in human HT29 cells assessed as effect on c-myc mRNA expression at 25 uM after 24 hrs by quantitative real-time PCR assay. In kind it is cell-based. The method in brief:
as §4

Series [12] relates to HT-29. Put plainly: Inhibition of Wnt signaling in human HT29 cells assessed as inhibition of beta-catenin-mediated Tcf/Lef transcriptional activity after 24 hrs by dual luciferase reporter gene assay relative to control. It is filed as cell-based. The following applies: HT-29, 24 h.
The nature of series [13]: Antiproliferative activity against human fibroblasts after 72 hrs by MTT assay. It is filed as cell-based, Fibroblast.
Series [14] has as its system HT-29. Description: Cell cycle arrest in human HT-29 cells assessed as reduction of cells in S phase at 25 uM after 24 hrs by flow cytometry. It is filed as functional, cell-based. The gist of the method: as §1
Series [15] deals with HT-29. Put plainly: Inhibition of Wnt/beta-catenin signaling in human HT29 cells assessed as GSK3-beta dephosphorylation at Ser21/Ser9 residues at 25 uM after 24 hrs by Western blot analysis. In kind it is cell-based. The method in brief: as §5
Series [16] relates to HepG2. Put plainly: Antiproliferative activity against human HepG2 cells after 72 hrs by MTT assay. In kind it is functional. As to conditions: HepG2, 72 h. The method in brief:
as §2

The test system of series [17] is HT-29. Description: Inhibition of Wnt/beta-catenin signaling in human HT29 cells assessed as increase in phosphorylated c-myc level at 25 uM after 24 hrs by Western blot analysis. It is filed as cell-based. The gist of the method:
as §5

Series [18] has as its system HT-29. Description: Inhibition of Wnt/beta-catenin signaling in human HT29 cells assessed as […] protein level at 25 uM after 24 hrs by Western blot analysis. It is filed as cell-based. The gist of the method:
as §5

Series [19] relates to HT-29. Description: Cell cycle arrest in human HT-29 cells assessed as accumulation of cells at G1 phase at 25 uM after 24 hrs by flow cytometry. In kind it is functional, cell-based. The gist of the method:
as §1

Series [20] concerns HT-29. Put plainly: Inhibition of Wnt/beta-catenin signaling in human HT29 cells assessed as increase in p21 protein expression at 25 uM after 24 hrs by Western blot analysis. It is filed as cell-based. The gist of the method: as §5
The test system of series [21] is HT-29. Description: Inhibition of Wnt/beta-catenin signaling in human HT29 cells assessed as […] in axin2 mRNA expression at 25 uM after 24 hrs by quantitative real-time PCR assay. In kind it is cell-based. The method in brief: as §4
The species entered for series [22] is Danio rerio. Put plainly: Inhibition of Wnt/beta-catenin signaling in zebrafish larvae assessed as inhibition of Tcf/Lef transcriptional activity at 10 uM after 72 hrs by GFP reporter assay. It is filed as functional, organism-based. The method in brief:
(§6)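 TCF/LEF-GFP reporter zebrafish were exposed from 24 hours post-fertilization for 72 h, with compounds dissolved in E3 medium that was renewed daily. GFP in the head and intestine was imaged by fluorescence stereomicroscope at 8X, alongside bright-field images.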

The species named for series [23] is Danio rerio. Description: Toxicity in zebrafish larvae assessed as mortality at 25 uM treated for 7 days. As to conditions: in vivo, 168 h. In kind it is organism-based. The gist of the method:
(§7)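 Wild-type zebrafish larvae raised under standard conditions were exposed to compounds dissolved in E3 medium. The medium containing compound was renewed every day for 7 days. The read-out was survival rate (mortality) at the end of exposure.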

Series [24] is filed under the species Danio rerio. Description: Inhibition of Wnt/beta-catenin signaling in zebrafish larvae assessed as inhibition of Tcf/Lef transcriptional activity measured as dysmorphic craniofacial features at 10 uM after 72 hrs by GFP reporter assay. In kind it is functional, organism-based. The method in brief:
as §6

The test system of series [25] is Danio rerio. Put plainly: Inhibition of Wnt/beta-catenin signaling in zebrafish larvae assessed as inhibition of Tcf/Lef transcriptional activity measured as pericardial edema at 10 uM after 72 hrs by GFP reporter assay. In kind it is functional, organism-based. The method in brief: as §6
The subject of series [26] is HT-29. Put plainly: Inhibition of Wnt signaling in human HT29 cells assessed as beta-catenin dephosphorylation at S33/37/T41 residues at 25 uM after 24 hrs by Western blot analysis. In kind it is cell-based. The method in brief: as §5
The species named for series [27] is Danio rerio. Put plainly: Inhibition of Wnt/beta-catenin signaling in zebrafish larvae assessed as inhibition of Tcf/Lef transcriptional activity measured as thinner intestine at 10 uM after 72 hrs by GFP reporter assay. In kind it is functional, organism-based. The method in brief:
as §6

Series [28] concerns HT-29. Description: Inhibition of Wnt/beta-catenin signaling in human HT29 cells assessed as decrease in TCF1 protein level at 25 uM after 24 hrs by Western blot analysis. It is filed as cell-based. The gist of the method:
as §5

Series [29] is filed under the species Danio rerio. Put plainly: Toxicity in zebrafish larvae assessed as mortality at 5 to 25 uM treated for 7 days. It is filed as organism-based. The following applies: in vivo, 168 h. The method in brief:
as §7

For series [30], the species on record is Danio rerio. Put plainly: Toxicity in zebrafish larvae assessed as mortality at 1 uM treated for 7 days. It is filed as organism-based. The following applies: in vivo, 168 h. The method in brief:
as §7

For series [31], the species on record is Danio rerio. Put plainly: Inhibition of Wnt/beta-catenin signaling in zebrafish larvae assessed as inhibition of Tcf/Lef transcriptional activity measured as thinner intestine at 1 uM after 72 hrs by GFP reporter assay. It is filed as functional, organism-based. The gist of the method:
as §6

Calls of active or inactive are those of the source. The rule behind the calls is not given here.

Take `Cc1cc(O)n2cc(-c3ccc([N+](=O)[O-])cc3)nc2n1`: the outcome in series [1], in [14] and in [19] was inactive. Also, the concentration for 50% growth inhibition (GI50) was 87.6 µM in [2], 90.1 µM in series [3], 38.9 µM in series [8] and over 100 µM in series [16]. Moreover, the inhibition entry in series [4], in [5], in [6], in [7], in series [9] and in series [10] was “Active” in each case. Besides, the inhibition result in series [17], in [18], in [20] and in series [21] was “Active” in each case. The inhibition entry in series [11] and in series [15] was “inactive” throughout. For the same molecule, the half-inhibitory concentration (IC50) in series [12] was 10.4 µM. This molecule returned a 50% growth inhibitory concentration (GI50) at 72 h in [13] of over 100 µM.
As for `O=C(Nc1cccc2cccnc12)c1ccc(N2C(=O)[C@@H]3[C@H](C2=O)[C@@H]2C=C[C@H]3C2)cc1`, the concentration for 50% growth inhibition (GI50) in [2] is 63.1 µM; in [3], over 100 µM; in series [8], over 100 µM; in series [16], 95.4 µM. Also, the inhibition entry in series [4], in series [7], in [22] and in series [21] was “Active” in each case.
As to `Cc1ccn2cc(-c3ccc(N(Cc4ccccc4)Cc4ccccc4)cc3)nc2c1`, the result in series [1], in series [14] and in series [19] was Active. Besides, the concentration for 50% growth inhibition (GI50) in [2] came out at 5.7 µM; in series [3], 6.9 µM; in [8], 17.2 µM; in series [16], 18.4 µM. Also, in series [23], the Activity result is on record as “Toxic”. Also, the inhibition entry in series [4], in [24], in series [6], in series [7], in [9] and in [10] was “Active” each time. Further, the inhibition entry in series [25], in series [26], in series [27], in [17], in series [28] and in series [20] was “Active” throughout. In addition, the inhibition entry in [21] is “Active”. In addition, the inhibition entry in series [11] and in series [15] was “inactive” in each case. The IC50 in series [12] was 24.1 µM. In series [13], this molecule had a 50% growth inhibitory concentration (GI50) at 72 h of 52.3 µM.
Regarding `CC(=O)Nc1cc(=O)n(Cc2ccccc2)c(SCc2ccccc2)n1`, the GI50 amounted to 56.3 µM in series [2], 79.3 µM in series [3], 50.4 µM in series [8] and 71.7 µM in series [16]. In addition, the Activity entry is reported as “Toxic” in series [29] and “Non-toxic” in series [30]. Further, the inhibition entry in series [31] is “Active”. For the same molecule, the IC50 in series [12] worked out at 35.6 µM.
As for `Cc1ccc2nc(-c3ccc(NCc4ccccc4)cc3)cn2c1`, the outcome in series [1], in series [14] and in [19] was inactive. The GI50 in series [3] was 8.8 µM; in series [8] it was 56.1 µM; in [16], over 100 µM. The inhibition result in series [4], in [6], in series [7], in series [9], in series [10] and in series [26] was “Active” in each case. The inhibition result in series [17], in [18], in [20] and in series [21] was “Active” in each case. The values for the Activity result in series [29] and in series [30] were “Toxic” and “Non-toxic”, respectively. For the same molecule, the inhibition result in series [11] and in series [15] was “inactive” in each case. In [12], the half-inhibitory concentration (IC50) worked out at 11.1 µM. In series [13], this molecule gave a concentration for 50% growth inhibition (GI50) at 72 h of over 100 µM.

The values are drawn from ChEMBL document CHEMBL3286382, “Synthesis and biological evaluation of imidazo[1,2-a]pyrimidines and imidazo[1,2-a]pyridines as new inhibitors of the Wnt/β-catenin signaling” (Eur J Med Chem, 2014).
